Assays:
[1] = system: Human orthopneumovirus; assay: Antiviral activity against Respiratory syncytial virus A strain Long infected in Hep2 cells assessed as reduction in virus-induced cytopathic effect after 5 days by microscopic analysis; format: functional, organism-based; conditions: HEp-2, 120 h
Outline: (§1)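 HEp-2 cells seeded 5×10^3/well in DMEM with 2% heat-inactivated FBS and 1% NEAA, 37°C, 5% CO₂; next day medium replaced with 1:2 serial dilutions of compound (eight concentrations, 0.7-100 μM) and infected with RSV-A Long or RSV-B Wash at moi 0.01 CCID₅₀/cell. CPE scored microscopically (0–5) at day 5; EC₅₀ by logarithmic interpolation as 50% protection; mean of ≥2 independent experiments.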

[2] = system: Human orthopneumovirus; assay: Antiviral activity against Respiratory syncytial virus B infected in Hep2 cells assessed as reduction in virus-induced cytopathic effect after 5 days by microscopic analysis; format: functional, organism-based; conditions: HEp-2, 120 h; outline: as §1
[3] = Cytotoxicity against human Hep2 cells assessed as reduction in cell viability measured after 5 days by MTS assay; format: cell-based; conditions: HEp-2 cells
Outline: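 Uninfected HEp-2 cultures set up as for the antiviral assay (5×10^3 cells/well, DMEM with 2% FBS and 1% NEAA, 37°C, 5% CO₂) and treated with serial 1:2 compound dilutions; metabolic activity quantified at day 5 by MTS readout to give CC₅₀; mean of ≥2 independent experiments.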

| Structure (SMILES) | EC50 [1] | EC50 [2] | CC50 at 120 h [3] |
| --- | --- | --- | --- |
| COc1ccc(CN2CCN(C(=S)SCc3nc4ccccc4s3)CC2)cc1 |  | 3 µM | > 100 µM |
| CC(C)(C)c1ccc(CN2CCN(C(=S)SCc3nc4ccccc4s3)CC2)cc1 |  | 2.2 µM | 71.7 µM |
| Cc1ccc(CN2CCN(C(=S)SCc3nc4ccccc4s3)CC2)c(C)c1 | 4.97 µM |  | > 100 µM |
| COC(=O)c1ccc(CN2CCN(C(=S)SCc3nc4ccccc4s3)CC2)cc1 | 14.8 µM | 3.9 µM | > 100 µM |
| Cc1cc(C)c(CN2CCN(C(=S)SCc3nc4ccccc4s3)CC2)c(C)c1 | 42.2 µM | 20.6 µM | > 100 µM |
| CCOC(=O)c1ccc(CN2CCN(C(=S)SCc3nc4ccccc4s3)CC2)cc1 | 40.8 µM | 4 µM | > 100 µM |
| FC(F)(F)c1ccc(CN2CCN(C(=S)SCc3nc4ccccc4s3)CC2)cc1 | 3.31 µM |  | > 100 µM |
| Nc1ccn([C@@H]2O[C@@](CO)(CCl)[C@@H](O)[C@H]2F)c(=O)n1 [ALS-8112] | 2.6 µM | 2.6 µM | > 100 µM |

Second part, led by results:

| EC50 [1] | EC50 [2] | Structure (SMILES) | CC50 at 120 h [3] |
| --- | --- | --- | --- |
| 35.3 µM | 12.5 µM | O=S(=O)(c1ccccc1)N1CCN(C(=S)SCc2nc3ccccc3s2)CC1 | > 100 µM |
| 8.3 µM | 3.9 µM | S=C(SCc1nc2ccccc2s1)N1CCN(Cc2ccccc2)CC1 | > 100 µM |
| 11.8 µM | 3 µM | Cc1cccc(CN2CCN(C(=S)SCc3nc4ccccc4s3)CC2)c1 | > 100 µM |
| 3.3 µM | 3.8 µM | FC(F)(F)c1cccc(CN2CCN(C(=S)SCc3nc4ccccc4s3)CC2)c1 | > 100 µM |
| 44.1 µM | 24.8 µM | O=C(c1ccccc1)N1CCN(C(=S)SCc2nc3ccccc3s2)CC1 | 45 µM |
| 4.4 µM | 1.3 µM | S=C(SCc1nc2ccccc2s1)N1CCN(c2ccccc2)CC1 | > 100 µM |
|  | 1.32 µM | Cc1ccc(CN2CCN(C(=S)SCc3nc4ccccc4s3)CC2)cc1 | > 100 µM |
| 10.4 µM | 20.6 µM | Cc1ccccc1CN1CCN(C(=S)SCc2nc3ccccc3s2)CC1 | > 100 µM |
| 4.4 µM | 2.5 µM | Fc1ccc(CN2CCN(C(=S)SCc3nc4ccccc4s3)CC2)cc1 | > 100 µM |
| 7.7 µM |  | S=C(SCc1nc2ccccc2s1)N1CCN(CCc2ccccc2)CC1 | > 100 µM |

From ChEMBL document CHEMBL4627325, “Rational modifications, synthesis and biological evaluation of new potential antivirals for RSV designed to target the M2-1 protein” (Bioorg Med Chem, 2020)
